Experimental data published in ChEMBL document CHEMBL1122071, “Avermectin acyl derivatives with anthelmintic activity” (1982).

Columns and labels:
Type in all cases: functional
[1] = test system: Cooperia oncophora; test: Anthelmintic efficacy against adult Cooperia oncopphora (C.o) in sheep at dose of 0.25 mg/kg administered orally; settings: route oral
Procedure, shortened: (§1)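 Lambs experimentally infected with mixed gastrointestinal nematodes (H. contortus, O. circumcincta, T. axei, T. colubriformis, C. oncophora, Oe. columbianum) were dosed orally, 1–3 sheep per dose. An untreated infected group of 6 was included, with worm burdens given as the geometric mean number of worms per lamb. Efficacy was scored against adult and, where listed, EL4 stages.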

[2] = test system: Trichostrongylus colubriformis; test: Minimal dose necessary to eliminate > 83% of Trichostrongylus colubriformis infection in gerbils
[3] = test system: Trichostrongylus colubriformis; test: Anthelmintic efficacy against Trichostrongylus colubriformis (T.c) in sheep at dose of 0.25 mg/kg administered orally; settings: route oral; procedure, shortened: as §1
[4] = test system: Oesophagostomum columbianum; test: Anthelmintic efficacy against Oseophagostomum columbianum (Oe. c) in sheep at dose of 0.25 mg/kg administered orally; settings: route oral; procedure, shortened: as §1
[5] = test system: Teladorsagia circumcincta; test: Anthelmintic efficacy against adult Ostertagia circumcincta (O. c) in sheep at dose of 0.25 mg/kg administered orally; settings: route oral; procedure, shortened: as §1
[6] = test system: Teladorsagia circumcincta; test: Anthelmintic efficacy against adult (EL4) Ostertagia circumcincta (O. c) in sheep at dose of 0.15 mg/kg administered orally; settings: route oral; procedure, shortened: as §1
[7] = test system: Teladorsagia circumcincta; test: Anthelmintic efficacy against immature (EL4) Ostertagia circumcincta (O. c) in sheep at dose of 0.15 mg/kg administered orally; 20-59%
[8] = test system: Trichostrongylus colubriformis; test: Anthelmintic efficacy against Trichostrongylus colubriformis (T.c) in sheep at dose of 0.15 mg/kg administered orally; settings: route oral; procedure, shortened: as §1
[9] = test system: Haemonchus contortus; test: Anthelmintic efficacy against adult Haemonchus contortus (H.c) in sheep at dose of 0.15 mg/kg administered orally; settings: route oral; procedure, shortened: as §1
[10] = test system: Haemonchus contortus; test: Anthelmintic efficacy against adult Haemonchus contortus (H.c) in sheep at dose of 0.25 mg/kg administered orally; settings: route oral; procedure, shortened: as §1
[11] = test system: Oesophagostomum columbianum; test: Anthelmintic efficacy against Oseophagostomum columbianum (Oe. c) in sheep at dose of 0.15 mg/kg administered orally; settings: route oral; procedure, shortened: as §1
[12] = test system: Trichostrongylus axei; test: Anthelmintic efficacy against Trichostrongylus axei (T.a) in sheep at dose of 0.15 mg/kg administered orally; settings: route oral; procedure, shortened: as §1
[13] = test system: Cooperia oncophora; test: Anthelmintic efficacy against adult Cooperia oncopphora (C.o) in sheep at dose of 0.15 mg/kg administered orally; settings: route oral; procedure, shortened: as §1
[14] = test system: Trichostrongylus axei; test: Anthelmintic efficacy against Trichostrongylus axei (T.a) in sheep at dose of 0.25 mg/kg administered orally; settings: route oral; procedure, shortened: as §1
[15] = test system: Oesophagostomum columbianum; test: Anthelmintic efficacy against Oseophagostomum columbianum (Oe. c) in sheep at dose of 0.1 mg/kg administered subcutaneously; settings: route subcutaneous
Procedure, shortened: (§2)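 Experimentally infected lambs carrying mixed nematode species each received 0.1 mg/kg by subcutaneous injection, one sheep per treatment. An untreated infected group of 6 lambs served as comparison, with worm burdens given as the geometric mean number of worms per lamb. Efficacy was scored for each parasite species.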

[16] = test system: Trichostrongylus colubriformis; test: Anthelmintic efficacy against Trichostrongylus colubriformis (T.c) in sheep at dose of 0.1 mg/kg administered subcutaneously; settings: route subcutaneous; procedure, shortened: as §2
[17] = test system: Cooperia curticei; test: Anthelmintic efficacy against immature (EL4) Cooperia curticei. in sheep at dose of 0.1 mg/kg administered subcutaneously; settings: route subcutaneous
[18] = test system: Trichostrongylus axei; test: Anthelmintic efficacy against Trichostrongylus axei (T.a) in sheep at dose of 0.1 mg/kg administered subcutaneously; 60-89; settings: route subcutaneous; procedure, shortened: as §2
[19] = test system: Cooperia curticei; test: Anthelmintic efficacy against adult Cooperia curticei. in sheep at dose of 0.1 mg/kg administered subcutaneously; settings: route subcutaneous
[20] = test system: Haemonchus contortus; test: Anthelmintic efficacy against adult Haemonchus contortus (H.c) in sheep at dose of 0.1 mg/kg administered subcutaneously; settings: route subcutaneous; procedure, shortened: as §2

Structure (SMILES) | Efficacy [1] | Dose [2] | Efficacy [3] | Efficacy [4] | Efficacy [5] | Efficacy [6] | Efficacy [7] | Efficacy [8] | Efficacy [9] | Efficacy [10] | Efficacy [11] | Efficacy [12] | Efficacy [13] | Efficacy [14] | Efficacy [15] | Efficacy [16] | Efficacy [17] | Efficacy [18] | Efficacy [19] | Efficacy [20]
CC[C@H](C)[C@H]1O[C@]2(C=C[C@@H]1C)C[C@@H]1C[C@@H](C/C=C(\C)[C@@H](O[C@H]3C[C@@H](OC)[C@@H](O[C@H]4C[C@@H](OC)[C@@H](OC(C)=O)[C@H](C)O4)[C@H](C)O3)[C@@H](C)/C=C/C=C3\CO[C@@H]4[C@H](OC(C)=O)C(C)=C[C@@H](C(=O)O1)[C@]34O)O2 | >90% | 0.25 mg/kg | >90% | >90% | >90% | >90% | 20% | >90% | >90% | >90% | >90% | >90% | >90% | >90% |  |  |  |  |  | 
CC[C@H](C)[C@H]1O[C@]2(C=C[C@@H]1C)C[C@@H]1C[C@@H](C/C=C(\C)[C@@H](O[C@H]3C[C@@H](OC)[C@@H](O[C@H]4C[C@@H](OC)[C@@H](OC(=O)CCC(=O)O)[C@H](C)O4)[C@H](C)O3)[C@@H](C)/C=C/C=C3\CO[C@@H]4[C@H](O)C(C)=C[C@@H](C(=O)O1)[C@]34O)O2 |  | 0.03 mg/kg |  |  |  |  |  |  |  |  |  |  |  |  | >90% | >90% | >90% | 60% | >90% | >90%
